Experimental data taken from article PMC11951523 (Genome Biology, 2025).
Like-named read-outs stand apart in the source and are kept apart here.

Experiments:
SpyCas9 [1] = molecular target: T1, SpyCas9 (Streptococcus pyogenes serotype M1, UniProt Q99ZW2); assay: biochemical; conditions: for activity on Cas9 (structure–activity relationship of pamoic acid): SpyCas9, standard assay conditions; for IC50: Spy Cas9
SauCas9 [2] = molecular target: T2, SauCas9 (Staphylococcus aureus, UniProt J7RUA5); type: cell-based
T2 sequence (J7RUA5 1-1053): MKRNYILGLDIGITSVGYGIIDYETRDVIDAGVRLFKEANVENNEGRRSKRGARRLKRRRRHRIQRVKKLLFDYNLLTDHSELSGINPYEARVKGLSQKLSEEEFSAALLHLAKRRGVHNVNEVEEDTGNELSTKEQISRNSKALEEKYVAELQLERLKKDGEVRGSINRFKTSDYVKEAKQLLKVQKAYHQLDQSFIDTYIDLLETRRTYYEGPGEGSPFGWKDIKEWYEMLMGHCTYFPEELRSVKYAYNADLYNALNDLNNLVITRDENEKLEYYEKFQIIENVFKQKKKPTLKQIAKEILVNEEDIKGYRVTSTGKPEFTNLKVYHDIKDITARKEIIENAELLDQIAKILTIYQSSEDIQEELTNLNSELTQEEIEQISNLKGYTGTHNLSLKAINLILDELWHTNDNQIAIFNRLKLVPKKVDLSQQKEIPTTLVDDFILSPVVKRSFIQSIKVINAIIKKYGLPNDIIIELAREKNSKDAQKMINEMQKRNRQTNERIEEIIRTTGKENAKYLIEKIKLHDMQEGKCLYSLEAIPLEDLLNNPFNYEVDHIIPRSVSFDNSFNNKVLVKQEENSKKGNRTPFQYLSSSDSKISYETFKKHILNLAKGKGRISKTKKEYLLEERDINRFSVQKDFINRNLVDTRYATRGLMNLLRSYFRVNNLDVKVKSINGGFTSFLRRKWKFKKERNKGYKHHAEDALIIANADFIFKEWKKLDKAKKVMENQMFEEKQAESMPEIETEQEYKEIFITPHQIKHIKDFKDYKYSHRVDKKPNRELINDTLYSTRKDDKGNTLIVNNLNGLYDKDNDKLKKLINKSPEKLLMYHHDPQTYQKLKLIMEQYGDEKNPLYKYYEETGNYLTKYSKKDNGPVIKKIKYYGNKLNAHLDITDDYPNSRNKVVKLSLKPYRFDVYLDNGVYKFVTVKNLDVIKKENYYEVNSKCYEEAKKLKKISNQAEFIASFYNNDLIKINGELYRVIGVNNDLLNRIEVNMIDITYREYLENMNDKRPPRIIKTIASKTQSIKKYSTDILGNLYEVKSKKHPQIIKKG
Method in brief: (§1)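 MG1655 competent cells carrying pCas (SpyCas9 or SauCas9) were electroporated with 300 ng pTarget-sgSSEA (867 bp) or its Sau version, which carries an 867-bp homologous recombination repair template. Test compound was added to 700 μl LB right after electroporation, held 1.5 h at 32 °C, then plated on LB agar with 100 μg/ml kanamycin and 100 μg/ml spectinomycin. The SSEA site was genotyped by PCR.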

SauCas9 [3] = molecular target: T2, SauCas9; assay: SauCas9-mediated genome editing of COSMC in HEK293FT cells, TIDE analysis; type: cell-based
Method in brief: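 HEK293FT wt cells were co-transfected (Lipofectamine 3000) with 1 μg miniCMV-SaCas9 and 1 μg pGL3 carrying sgCOSMC-Sau or sgControl. Test compound was added right after transfection for 24 h, followed by 2.5 μg/ml puromycin selection. The COSMC locus was PCR-amplified (40 cycles), Sanger-sequenced, and editing efficiency was obtained by TIDE analysis.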

[4] = system: SpyCas9-mediated genome editing of PCSK9; assay: SpyCas9-mediated anti-PCSK9 mouse model by hydrodynamic injection; type: in vivo, BALB/c mice; conditions: for plasma total cholesterol restored to the level of the control: 3rd blood collection
Method in brief: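 On days 1, 4 and 7, 90 μg PX459-SpyCas9-sgPCSK9 or -sgControl in 2 ml saline was injected hydrodynamically into the tail vein over 5–8 s. Orbital blood (~100 μl) was taken days 2, 5 and 8, and heparin plasma (20 μl) was assayed by PCSK9 ELISA.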

BE4 base editor = BE4 base editor (Streptococcus pyogenes, UniProt Q99ZW2, D10A); assay: BE4-mediated base editing of EMX1 in HEK293FT cells, EditR analysis; type: cell-based
E. coli MG1655 = assay: Toxicity to bacteria in the two-plasmid-based bacterial survival assay; type: cell-based; conditions: for toxicity to E. coli: MG1655, bacterial survival assay
Method in brief: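 MG1655 pCas-competent cells were electroporated with pT-sgControl. Test compound was added to 700 μl LB immediately afterwards and incubated 1.5 h at 32 °C, then plated on LB agar with kanamycin and spectinomycin (100 μg/ml each). Colonies were counted after overnight incubation; biological replicates n = 3.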

SpyCas9 [5] = molecular target: T1, SpyCas9; assay: Two-plasmid-based bacterial survival assay; type: cell-based; conditions: IC50, bacteria-based assay, Spy Cas9; bacterial survival assay using pCas and pTarget-sgSSEA plasmids, E. coli MG1655
Method in brief: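 E. coli MG1655 competent cells carrying pCas (SpyCas9) electroporated with pTarget-sgSSEA, or the pT-sgControl plasmid as reference. Test compound added to the electroporated bacteria for 1.5 h at 32 °C, then plated on LB with kanamycin and spectinomycin and incubated overnight. Colonies counted and expressed as a percentage of the compound-treated sgControl strain at the same concentration (100%).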

SpyCas9 [6] = molecular target: T1, SpyCas9; type: cell-based
Method in brief: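 HEK293FT cells, ~2 × 10^5 per well, were seeded 1 day before transfection (Lipofectamine 3000) with 1 μg PX459-SpyCas9-sgCOSMC, -sgEMX1 or -sgControl. Test compound was added 0 or 6 h post-transfection, and cells were kept 24 h at 37 °C, then selected with 2.5 μg/ml puromycin for 36–48 h. Target loci were PCR-amplified, Sanger-sequenced and scored by TIDE.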

FnoCas12a = FnoCas12a (Francisella tularensis subsp. novicida, UniProt A0Q7Q2); type: biochemical
LbaCas12a = LbaCas12a activity assay; type: biochemical, Lachnospiraceae bacterium; conditions: complete inhibition refers to 50 μM or above
SpyCas9 [7] = assay: biochemical; parameters: species or system Streptococcus pyogenes
SpyCas9 [8] = molecular target: T1, SpyCas9; type: cell-based; remark: listed apart in the source
Method in brief: as §1

SauCas9 [9] = molecular target: T2, SauCas9; assay: In vitro purified enzyme activity assay for SauCas9; type: biochemical; conditions: IC50, in vitro purified enzyme assay, Sau Cas9
SpyCas9 [10] = molecular target: T1, SpyCas9; assay: GFP-disruption assay in HEK293FT cells; type: cell-based
[11] = in humans; cited from earlier work
SpyCas9 [12] = molecular target: T1, SpyCas9; assay: Surface plasmon resonance assay; type: binding
Method in brief: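 His-tagged SpyCas9, Ni–NTA purified and imidazole-eluted, amine-coupled to a CM5 chip at 100 μg/ml. Test compounds were diluted in 1× PBST to a series of concentrations and injected at 30 μl/min, with 120 s association and 120 s dissociation. Equilibrium KD was fitted from the response curves.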

[13] = IC50, in vitro purified enzyme assay, linear substrates (87 bp oligonucleotide or 2.5 kb linear DNA)
[14] = IC50, in vitro purified enzyme assay, supercoil (circular) plasmid substrate pcDNA3.1/CT-GFP
[15] = linear substrates (87 bp oligonucleotide)
[16] = supercoil (circular) plasmid substrate

Row | Compound | activity on Cas9 (structure–activity relationship of pamoic acid) (SpyCas9 [1]) | IC50 (SauCas9 [2]) [µM] | IC50 (SpyCas9 [5]) [µM] | effect on the activity of FnoCas12a (FnoCas12a) | effect on the activity of LbaCas12a (LbaCas12a) | IC50 (SpyCas9 [1]; [13]) [µM] | IC50 (SpyCas9 [1]; [14]) [µM] | IC50 (SpyCas9 [8]) [µM] | IC50 (SauCas9 [9]; [15]) [µM] | IC50 (SauCas9 [9]; [16]) [µM] | also measured
1 | Nc1ccc(O)c(C(=O)O)c1 [5-aminosalicylic acid] | inactive |  |  |  |  |  |  |  |  |  | 
2 | CC1(C)[C@@H](OC(=O)CCC(=O)O)CC[C@]2(C)[C@H]3C(=O)C=C4[C@@H]5C[C@@](C)(C(=O)O)CC[C@]5(C)CC[C@@]4(C)[C@]3(C)CC[C@@H]12 [Carbenoxolone] |  | 100 to 200 | ~200 | inactive to or weakly inhibited | inactive to or weakly inhibited | 5 to 10 | ~100 | 50 to 100 | 25 to 50 | 100 to 200 | IC50 (SauCas9 [3]): 20 to 50 µM; effect on the basal level of PCSK9 in vehicle-treated (sgControl) mice ([4]; 160 mg/kg): did not interfere; plasma total cholesterol restored to the level of the control ([4]; 160 mg/kg): largely restored; preventive effect on loss of plasma PCSK9 ([4]; high doses of 80 or 160 mg/kg, 2nd or 3rd treatment cycle): strong preventive effects; IC50 (BE4 base editor): 20 to 50 µM; toxicity to E. coli (E. coli MG1655): did not appear to be much toxic; IC50 (SpyCas9 [6]): 20 to 50 µM; effect of mutation of catalytic residues D10 or H840 on the IC50 (SpyCas9 [7]): did not affect; IC50 (SpyCas9 [10]): 10 to 20 µM
3 | COc1cccc2c1C(=O)c1c(O)c3c(c(O)c1C2=O)C[C@@](O)(C(=O)CO)C[C@@H]3O[C@H]1C[C@H](N)[C@@H](O)[C@H](C)O1 [Epirubicin] |  | ~6.25 | 3.13 to 6.25 | completely inhibit | completely inhibit | 2 to 5 | 2 to 5 | 6.25 to 12.5 | 6.25 to 12.5 | 3.13 to 6.25 | site of metabolism / elimination [11]: mainly metabolized in human liver; Kd (SpyCas9 [12]): > 1000 µM; toxicity to electroporated bacteria (E. coli MG1655; at a concentration of 50 μM): significant toxicity
4 | OCCOCCN1CCN(C(c2ccccc2)c2ccc(Cl)cc2)CC1 (stereo not shown) [Hydroxyzine pamoate] |  |  |  |  |  | 20 to 50 | > 200 |  |  |  | 
5 | O=C(O)c1cc(/N=N/c2ccc(O)c(C(=O)O)c2)ccc1O [Olsalazine, olsalazine] | inactive |  |  |  |  |  |  |  |  |  | 
6 | CN1CCCN=C1/C=C/c1cccc(O)c1 [Oxantel pamoate] |  |  |  |  |  |  |  |  |  |  | IC50 (SpyCas9 [1]; read-out: IC50, in vitro purified enzyme assay, supercoil (circular) plasmid substrate pcDNA3.1/CT-GFP): > 200 µM
7 | O=C(O)c1cc2ccccc2c(Cc2c(O)c(C(=O)O)cc3ccccc23)c1O [Pamoic acid] |  | 250 to 500 | 200 to 400 | inactive to or weakly inhibited | inactive to or weakly inhibited | 10 to 20 | 400 to 600 | ~400 | 25 to 50 | 500 to 1000 | site of metabolism / elimination [11]: mainly metabolized in human liver; IC50 (SauCas9 [3]): 20 to 50 µM; plasma total cholesterol restored to the level of the control ([4]; 80 mg/kg): largely restored; effect on the basal level of PCSK9 in vehicle-treated (sgControl) mice ([4]; 160 mg/kg): did not interfere; plasma total cholesterol restored to the level of the control ([4]; 160 mg/kg): largely restored; restoration of plasma PCSK9 level ([4]; 80 or 160 mg/kg intraperitoneal, 1st, 2nd, or 3rd treatment cycle): completely restore; dose from which a dose-dependent preventative effect on plasma PCSK9 starts ([4]; intraperitoneal): ≥ 20 mg/kg; effect on PCSK9 allele modifications in liver (NGS) ([4]; medium dose of 40 mg/kg): largely reduced but not totally prevented; IC50 (BE4 base editor): ~50 µM; toxicity to E. coli (E. coli MG1655): did not appear to be much toxic; IC50 (SpyCas9 [6]): 20 to 50 µM; effect of mutation of catalytic residues D10 or H840 on the IC50 (SpyCas9 [7]): did not affect; IC50 (SpyCas9 [10]): 20 to 50 µM
8 | O=C(O)c1ccccc1O [Salicylic acid, salicylic acid] | inactive |  |  |  |  |  |  |  |  |  | 
